Test results: paper PMC3794531 (Biomolecules & Therapeutics, 2012)

How the values were obtained:
[1] = sodium phosphate (pH 7), 120 min; ref Tallman et al., 2005; cited from earlier work
[2] = system: colon cancer-induced mice; assay: In vivo survival test in colon cancer-induced mice; conditions: intravenous, n=4
In short: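 Mice were anesthetized and the cecum exteriorized by laparotomy. CT26 cells (1×10^6 in 50 μl) were injected into the cecal wall, then the gut was returned and the incision closed (surgical orthotopic implantation). Test compounds were given intravenously, and survival was followed over the experimental period.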

[3] = Stability test in PBS, MCF7 cell lysates and rat plasma; assay type: in vitro ADME; conditions: 5 μM, 37℃
In short: (§1)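 Test compound (5 μM) was incubated at 37℃ in PBS, rat plasma, or MCF7 lysate. Lysate was prepared by adding PMSF, sonicating 10 sec, and centrifuging at 4℃ and 13,200 rpm for 15 min. Samples taken over time up to 120 min were quenched in ice-cold acetonitrile and centrifuged. Supernatant was diluted in 10 mM K2HPO4 pH 7.4 and run on C18 HPLC (K2HPO4:acetonitrile 62:38, 1 ml/min) with fluorescence detection (ex 380/em 540 nm). Data are mean ± SD.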

HT29 = assay: MTT cytotoxicity test in HT29 cells; assay type: cell-based; conditions: Homo sapiens, HT-29, 72 h
In short: (§2)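 Cells were grown in DMEM with 10% FBS, 100 unit/ml penicillin and 0.1 mg/ml streptomycin at 37℃ and 5% CO2, and split near 80% confluency. They were seeded at 1×10^5 cells/well and cultured 24 h to ~80% confluency, then exposed to test compound for 72 h. MTT (0.5 mg/ml in serum-free medium) was added for 2 h, and absorbance was read at 540 nm. Data are mean ± SD.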

MCF7 cells = assay: MTT cytotoxicity test in MCF7 cells; assay type: cell-based; conditions: Homo sapiens, MCF7, 72 h
In short: as §2

CT26 = assay: MTT cytotoxicity test in CT26 cells; assay type: cell-based
In short: as §2

[4] = ref Kawato et al., 1991; cited from earlier work
[5] = Proportion of total lactone form in PBS, MCF7 cell lysates and rat plasma; assay type: in vitro ADME; conditions: 37℃
In short: as §1

Row | SMILES | percentage of SN-38 lactone remaining [1] | survived longer than the irinotecan-administered group [2] | stability in MCF7 lysates ([3]; MCF7 lysates, up to 120 min) | compound remaining after 120 min ([3]; PBS) [%] | compound remaining after 120 min ([3]; rat plasma) | EC50 (HT29) [nM] | EC50 (MCF7 cells) [nM] | potency compared with irinotecan (CT26; MTT assay, CT26 and HT29 (Fig. 2)) | EC50 (CT26; Mus musculus, CT26, 72 h) [nM] | potency relative to irinotecan in terms of in vitro cytotoxicity [4] [fold] | proportion of the lactone form at 120 min ([5]; MCF7 lysates) | proportion of the lactone form at 120 min ([5]; PBS) | proportion of the lactone form at 120 min ([5]; all 3 conditions (PBS, MCF7 lysates, plasma)) | initial proportion of the lactone form ([5]; early time points, all 3 conditions (PBS, MCF7 lysates, plasma), 5 μM) | proportion of the lactone form at 120 min ([5]; rat plasma) | survival time [2] [days]
1 | CCc1c2c(nc3ccc(O)cc13)-c1cc3c(c(=O)n1C2)COC(=O)[C@]3(O)CC [SN-38, 7-ethyl-10-hydroxy-camptothecin] | around 40% | at least 2 weeks | rather unstable | ~80 | about 60% | 1320 | 248 | much more potent than the parent compound irinotecan | 17300 | 100 | around 40% | around 40% | 30-40% | 80-90% | ~ 30% | 
2 | CCc1c2c(nc3ccc(OC(=O)N4CCC(N5CCCCC5)CC4)cc13)-c1cc3c(c(=O)n1C2)COC(=O)[C@]3(O)CC [irinotecan] |  |  |  |  |  |  |  |  |  |  |  |  |  |  |  | < 28
